Laboratory results from publication PMC8092417 (Anti-cancer drugs, 2020).

Columns and labels:
[1] = test system: PDX organoids (PDX-Os) created from TU-BcX-4IC; assay: Live/dead fluorescence stain of patient-derived organoids; assay type: cell-based; details: 1 μM, 72 hours, Calcein-AM/EthD-III
Method in brief: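 Explants (2 × 2 mm) from passaged TU-BcX-4IC tumours were grown out for 7 days in 3D culture, giving mixed tumour and stromal cells. Organoids were moved to ultra-low-attachment spheroid wells and exposed to test compound or DMSO for 72 h. They were then stained with Calcein-AM (2 μM, live) and EthD-III (5 μM, dead) and imaged by confocal microscopy, 5 images per well.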

TU-BcX-4IC M2 spheres [2] = assay: In vivo inoculation of pre-treated spheres, tumorigenesis and metastasis; set-up: species or system SCID/Beige mice; details: 100,000 cells per injection
Method in brief: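 TU-BcX-4IC M2 spheres were pre-exposed to test compound (1 μM) or DMSO for 72 h under low attachment. Spheres were dissociated to single cells with TrypLE, and only trypan blue-excluding viable cells were used. 100,000 cells/injection went bilaterally into the mammary fat pad of SCID/Beige mice (5/group). Tumours were measured biweekly by caliper, then resected. Mice were killed 20 days later, and lungs and livers were formalin-fixed, paraffin-embedded and H&E-stained for metastases.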

MDA-MB-231 cells [3] = assay: Ki-67 immunofluorescence staining for proliferation; assay type: cell-based, human; details: MDA-MB-231, 1 μM, 72 hours
TU-BcX-4IC cells [4] = assay: Transwell migration assay; assay type: cell-based, human; details: pretreated 1 μM 72 hours, 24 hours migration
Method in brief: (§1)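 Cells were pretreated 72 h with test compound (1 μM) or DMSO, and viable cells were then seeded into transwell chambers for 24 h. Non-migrated cells were removed. Migrated cells were fixed, crystal violet-stained, imaged by brightfield and counted. Counts were normalized to DMSO per cell line; triplicate experiments.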

MDA-MB-231 cells [5] = assay: qRT-PCR of epithelial and mesenchymal genes; assay type: cell-based, human; details: MDA-MB-231, 1 μM, 72 hours
Method in brief: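 MDA-MB-231 cells in 5% charcoal-stripped DMEM were pre-exposed for 72 h to test compound (1 μM) or DMSO. RNA was then isolated and gene expression measured by quantitative real-time PCR.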

MDA-MB-231 cells [6] = assay: Crystal violet staining, cells remaining / viability dose-response; assay type: cell-based, human
Method in brief: (§2)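 Cells were plated at 5,000/well in 5% charcoal-stripped DMEM for 48 h, then exposed to test compound or DMSO vehicle for 72 h at 37 °C, 5% CO2. They were fixed with glutaraldehyde for 20 min and stained for 20 min with 0.1% crystal violet in 90% methanol. After overnight drying, cells were lysed in 33% acetic acid and read at 620 nm. Signal was normalized to DMSO and plotted as dose-response.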

MDA-MB-231 M2 spheres = assay: In vivo inoculation of pre-treated spheres, tumorigenesis and metastasis; set-up: species or system SCID/Beige mice; details: MDA-MB-231 M2 spheres pre-treated 1 μM 72 hours; all cell concentrations
Method in brief: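 M2 spheres were treated 72 h at 1 μM or with DMSO under low attachment, dissociated with TrypLE, and counted by Trypan Blue so that only viable cells were injected. Cells (1,000–200,000) went bilaterally into the mammary fat pads of SCID/Beige mice (N=5). Tumors were caliper-measured biweekly, then resected; mice were killed 20 days later. Lungs and livers were formalin-fixed, paraffin-embedded and H&E-stained, and metastases were quantified.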

BRSK2 = BRSK2 (Homo sapiens, UniProt Q8IWQ3); assay: Kinase inhibition assay; assay type: biochemical; details: 1 μM
TU-BcX-49S tumors = assay: qRT-PCR of ex vivo treated PDX tumor pieces; assay type: cell-based, human; details: TU-BcX-49S tumor pieces, 1 μM, 72 hours
TU-BcX-4IC M2 spheres [7] = assay: Mammosphere formation and area quantification; assay type: cell-based, human; details: 7 days treatment
Method in brief: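 Cells were plated at 1,000/well in low-attachment plates in serum-free F12/DMEM with B-27 and left 24 h to form spheres. Spheres were then exposed to test compound or DMSO for one week, re-dosed every three days. Spheres were imaged at 40X or 100X, and length and width were measured to calculate area, which was compared with DMSO controls.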

PDGFRB = PDGFRB (Homo sapiens, UniProt P09619); assay: Kinase inhibition assay; assay type: biochemical; details: 1 μM
LOK = LOK (Homo sapiens, UniProt O94804); assay: Kinase inhibition assay; assay type: biochemical; details: 1 μM
TU-BcX-4IC PDX model = assay: In vivo treatment of TU-BcX-4IC implants, tumor growth and metastasis; set-up: species or system SCID/Beige mice; details: 25 mg/kg bid intraperitoneally, 15 days, vs DMSO vehicle
Method in brief: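 Female SCID/Beige mice (5/group) received bilateral mammary fat pad implants of TU-BcX-4IC tumour pieces (3 × 3 mm). Twice-daily intraperitoneal dosing with test compound or DMSO vehicle began 24 h after implantation. At sacrifice, lungs and livers were formalin-fixed, paraffin-embedded, sectioned and H&E-stained. Lesion area and number per section were quantified.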

TU-BcX-4IC cells [8] = assay: Crystal violet staining, cells remaining / viability dose-response; assay type: cell-based, human; details: 1 μM, 72 hours
BT549 cells = assay: Transwell migration assay; assay type: cell-based, human; details: BT549, pretreated 1 μM 72 hours, 24 hours migration
Method in brief: as §1

TU-BcX-4IC explants = assay: Western blot of treated PDX tumor explants; assay type: cell-based, human; details: 24 hours
TU-BcX-2O0 tumors = assay: qRT-PCR of ex vivo treated PDX tumor pieces; assay type: cell-based, human; details: TU-BcX-2O0 tumor pieces, 1 μM, 72 hours
TU-BcX-2K1 tumors = assay: qRT-PCR of ex vivo treated PDX tumor pieces; assay type: cell-based, human; details: TU-BcX-2K1 tumor pieces, 1 μM, 72 hours
PLK1 = PLK1 (Homo sapiens, UniProt P53350); assay: Kinase inhibition assay; assay type: biochemical; details: 1 μM
TU-BcX-49S cells = assay: qRT-PCR of epithelial and mesenchymal genes; assay type: cell-based, human
BT-549 cells = assay: Crystal violet staining, cells remaining / viability dose-response; assay type: cell-based, human
Method in brief: as §2

[9] = TU-BcX-4IC M2 spheres pre-treated 1 μM 72 hours

LOK, sequence (O94804 whole entry): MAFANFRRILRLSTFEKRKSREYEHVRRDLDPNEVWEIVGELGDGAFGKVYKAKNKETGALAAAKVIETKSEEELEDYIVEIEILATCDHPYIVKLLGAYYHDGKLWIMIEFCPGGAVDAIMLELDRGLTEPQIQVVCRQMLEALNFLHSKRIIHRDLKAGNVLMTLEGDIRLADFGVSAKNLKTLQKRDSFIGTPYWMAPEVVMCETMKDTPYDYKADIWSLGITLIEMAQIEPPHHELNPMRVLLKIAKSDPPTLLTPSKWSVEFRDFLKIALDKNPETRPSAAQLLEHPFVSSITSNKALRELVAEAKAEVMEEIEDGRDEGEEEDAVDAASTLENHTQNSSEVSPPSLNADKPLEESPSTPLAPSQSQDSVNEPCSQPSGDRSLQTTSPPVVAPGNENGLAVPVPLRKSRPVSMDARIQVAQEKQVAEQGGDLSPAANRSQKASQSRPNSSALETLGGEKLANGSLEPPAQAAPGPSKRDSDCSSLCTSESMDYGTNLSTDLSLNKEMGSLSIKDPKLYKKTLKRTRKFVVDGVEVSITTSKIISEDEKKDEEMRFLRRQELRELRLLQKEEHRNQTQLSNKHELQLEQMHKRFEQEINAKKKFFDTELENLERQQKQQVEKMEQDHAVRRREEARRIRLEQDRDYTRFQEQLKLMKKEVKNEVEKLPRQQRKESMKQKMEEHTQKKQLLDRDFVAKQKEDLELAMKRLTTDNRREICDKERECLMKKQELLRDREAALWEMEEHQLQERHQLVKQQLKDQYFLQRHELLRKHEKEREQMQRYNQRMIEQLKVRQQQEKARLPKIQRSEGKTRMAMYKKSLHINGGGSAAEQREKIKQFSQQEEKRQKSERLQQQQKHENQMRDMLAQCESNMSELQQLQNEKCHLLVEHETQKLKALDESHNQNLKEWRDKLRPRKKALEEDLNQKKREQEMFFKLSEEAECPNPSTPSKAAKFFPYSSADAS
PLK1, sequence (P53350 whole entry): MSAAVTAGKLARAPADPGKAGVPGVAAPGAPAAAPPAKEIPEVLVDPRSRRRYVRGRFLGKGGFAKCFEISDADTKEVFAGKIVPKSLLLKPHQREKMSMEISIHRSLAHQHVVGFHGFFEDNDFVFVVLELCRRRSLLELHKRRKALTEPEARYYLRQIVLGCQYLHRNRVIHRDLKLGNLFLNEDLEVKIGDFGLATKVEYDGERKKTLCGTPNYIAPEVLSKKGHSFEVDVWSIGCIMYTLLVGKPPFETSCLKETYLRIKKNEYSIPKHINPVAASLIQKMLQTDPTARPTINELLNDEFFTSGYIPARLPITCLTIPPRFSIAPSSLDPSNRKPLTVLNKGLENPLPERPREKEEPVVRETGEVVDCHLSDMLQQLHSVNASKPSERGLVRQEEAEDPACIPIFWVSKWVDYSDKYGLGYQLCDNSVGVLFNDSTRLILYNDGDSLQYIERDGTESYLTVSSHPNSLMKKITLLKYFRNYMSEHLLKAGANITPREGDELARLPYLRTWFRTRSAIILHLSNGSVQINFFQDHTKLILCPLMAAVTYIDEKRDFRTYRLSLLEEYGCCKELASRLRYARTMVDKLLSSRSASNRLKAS
PDGFRB, sequence (P09619 33-1106): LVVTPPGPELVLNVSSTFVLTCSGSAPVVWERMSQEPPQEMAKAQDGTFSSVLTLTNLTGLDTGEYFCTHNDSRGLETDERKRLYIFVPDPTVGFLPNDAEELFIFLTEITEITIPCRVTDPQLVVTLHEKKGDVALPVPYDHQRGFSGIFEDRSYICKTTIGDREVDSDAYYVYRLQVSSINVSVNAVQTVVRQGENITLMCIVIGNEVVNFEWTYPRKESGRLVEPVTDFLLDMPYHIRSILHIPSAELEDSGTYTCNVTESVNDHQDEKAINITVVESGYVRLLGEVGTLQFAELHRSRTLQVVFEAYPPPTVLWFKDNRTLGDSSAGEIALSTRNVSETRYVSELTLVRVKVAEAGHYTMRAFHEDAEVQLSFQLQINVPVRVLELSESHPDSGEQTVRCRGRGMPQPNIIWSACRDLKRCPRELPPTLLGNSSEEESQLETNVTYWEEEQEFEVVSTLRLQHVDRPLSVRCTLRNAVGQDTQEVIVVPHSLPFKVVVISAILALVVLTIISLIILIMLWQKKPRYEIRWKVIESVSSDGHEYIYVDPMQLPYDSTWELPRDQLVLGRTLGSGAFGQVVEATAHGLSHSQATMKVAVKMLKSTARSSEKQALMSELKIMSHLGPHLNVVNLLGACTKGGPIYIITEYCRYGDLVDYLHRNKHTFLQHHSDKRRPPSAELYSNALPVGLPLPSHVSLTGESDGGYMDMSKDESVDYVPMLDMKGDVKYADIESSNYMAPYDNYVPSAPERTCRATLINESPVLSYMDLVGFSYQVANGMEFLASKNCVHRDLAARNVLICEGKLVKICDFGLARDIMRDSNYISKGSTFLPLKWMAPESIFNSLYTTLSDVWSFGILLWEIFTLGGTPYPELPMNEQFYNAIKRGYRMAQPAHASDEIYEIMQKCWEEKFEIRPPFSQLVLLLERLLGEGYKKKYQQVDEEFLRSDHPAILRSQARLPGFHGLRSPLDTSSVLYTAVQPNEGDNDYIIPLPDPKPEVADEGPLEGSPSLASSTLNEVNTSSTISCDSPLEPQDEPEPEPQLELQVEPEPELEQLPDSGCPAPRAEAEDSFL
BRSK2, sequence (Q8IWQ3 whole entry): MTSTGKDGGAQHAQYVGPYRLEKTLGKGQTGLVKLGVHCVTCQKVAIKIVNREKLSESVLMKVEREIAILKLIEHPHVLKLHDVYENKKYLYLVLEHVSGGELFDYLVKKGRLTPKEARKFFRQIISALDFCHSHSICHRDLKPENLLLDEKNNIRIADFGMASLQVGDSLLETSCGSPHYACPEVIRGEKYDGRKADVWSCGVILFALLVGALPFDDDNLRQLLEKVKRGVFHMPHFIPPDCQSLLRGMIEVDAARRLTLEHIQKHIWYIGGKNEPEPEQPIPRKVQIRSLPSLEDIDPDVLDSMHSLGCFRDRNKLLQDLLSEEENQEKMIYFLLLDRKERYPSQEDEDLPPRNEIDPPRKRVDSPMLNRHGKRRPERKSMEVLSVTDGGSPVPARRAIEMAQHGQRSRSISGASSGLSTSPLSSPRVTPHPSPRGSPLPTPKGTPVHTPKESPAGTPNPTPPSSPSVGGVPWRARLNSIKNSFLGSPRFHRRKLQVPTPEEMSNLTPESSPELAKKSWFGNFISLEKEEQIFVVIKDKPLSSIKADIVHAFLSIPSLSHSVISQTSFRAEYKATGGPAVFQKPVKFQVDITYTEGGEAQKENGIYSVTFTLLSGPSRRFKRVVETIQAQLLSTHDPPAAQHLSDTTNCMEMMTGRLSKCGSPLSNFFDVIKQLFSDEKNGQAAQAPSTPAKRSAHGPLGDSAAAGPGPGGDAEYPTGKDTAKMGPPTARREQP

## C[C@@H](Oc1cc(-n2cnc3ccc(NC(=O)NC(C)(C)C)cc32)sc1C(N)=O)c1ccccc1Cl [GSK346294A]
[1]
  Cytotoxicity to PDX organoids: not cytotoxic
TU-BcX-4IC M2 spheres [2]; [9]
  Area of liver metastases: did not suppress
  Area of lung metastasis: suppressed area of lung metastasis
  Total number of lung lesions: significantly suppresses total number of lesions
  Tumor formation of pre-treated spheres: significantly suppressed tumor formation
TU-BcX-4IC M2 spheres [2]; TU-BcX-4IC MS2 spheres pre-treated 1 μM 72 hours
  Number of liver metastases: did not suppress
MDA-MB-231 cells [3]
  Ki-67 positive cells (cell proliferation): increased the total number of cells expressing the Ki-67 marker
TU-BcX-4IC cells [4]
  Transwell cell migration: most suppressive effects on cell migration
MDA-MB-231 cells [5]
  MMP9 mRNA expression: downregulated MMP9 expression, but not significantly
  cFOS mRNA expression: suppressive effects in all three TNBC cell lines, although not significantly
MDA-MB-231 cells [6]; Homo sapiens, MDA-MB-231, 72 h, read-out: IC-50, number of cells remaining
  IC50: 50 µM
MDA-MB-231 cells [6]; MDA-MB-231, 1 μM, 72 hours
  Number of cells remaining compared to DMSO controls: decreased the number of cells remaining
MDA-MB-231 M2 spheres
  Area and number of lung and liver metastases: consistently suppressed both overall area and number of metastases in all cell concentrations, although not significantly
BRSK2
  Activity against BRSK2: moderate activity
TU-BcX-49S tumors
  CDH1 mRNA expression: increased epithelial markers CDH1 mRNA expression
TU-BcX-4IC M2 spheres [7]
  Mammosphere formation (sphere area): significantly suppressed mammosphere formation
PDGFRB
  Activity against PDGFRB: moderate activity
LOK
  Activity against LOK: moderate activity
  Binding activity to LOK: 36%
TU-BcX-4IC PDX model
  Area of liver metastases per section: minimally suppressed the area of liver metastases
  Area of lung metastases per section: did not affect the area of lung metastases
  Growth of the primary tumor: did not affect growth of the tumor
  Metastasis to lungs and livers, overall: did not effectively suppress metastasis
  Number of liver metastases per section: minimally suppressed
  Number of metastases per lung section: minimally reduce the overall number of metastases per lung section
TU-BcX-4IC cells [8]
  Number of cells remaining compared to DMSO controls: decreased the number of cells remaining
BT549 cells
  Transwell cell migration: most suppressive effects on cell migration
TU-BcX-4IC explants
  CDH1 protein expression: increased CDH1 protein
  MMP9 protein expression: suppressed the mesenchymal-associated proteins MMP9 and ZEB1
  ZEB1 protein expression: suppressed the mesenchymal-associated proteins MMP9 and ZEB1
TU-BcX-2O0 tumors
  MMP9 mRNA levels: did not reduce MMP9 levels
  Reversal of mesenchymal phenotype on a transcript level: did not reverse the mesenchymal phenotype
TU-BcX-2K1 tumors
  CD24 mRNA expression: increased CD24 expression
  CDH1 mRNA expression: increased epithelial markers CDH1 mRNA expression
PLK1
  Activity against PLK1: strong activity
TU-BcX-49S cells
  cFOS mRNA expression: Neither GSK346294A nor GSK448459A suppressed cFOS mRNA expression
TU-BcX-49S cells; compared to DMSO controls
  CDH1 mRNA expression: increased CDH1 expression
BT-549 cells; BT-549, 1 μM, 72 hours
  Number of cells remaining compared to DMSO controls: decreased the number of cells remaining
BT-549 cells; Homo sapiens, BT-549, 72 h, read-out: IC-50, number of cells remaining
  IC50: 1 µM
